Compound activity from PubChem BioAssay.
MsrA act – bovine MsrA enzyme activators, primary screen, biochemical, absorbance, HTS | Methionine sulfoxide reductase A (Bos taurus) | purified bovine MsrA, absorbance read-out | activation, % at 10.6 µM | 360,000 tested, 0.3% active | AID 602163, 2012; in the data active = activation above about 7.5%;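 note: 0% = vehicle and 100% = reference activator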
procasp7 counter – procaspase-7 activators, primary screen, counter-screen for procaspase-3 activator project, biochemical, absorbance, HTS, human | 330,000 tested, 0.093% active | activation, % at 8.5 µM | recombinant procaspase-7, Ac-DEVD-pNA absorbance 405 nm; D23A/D198A/D206A triple mutant, cannot self-cleave; scale: DMSO 0, 5 µM enzyme 100 | AID 463210, 2010;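 active = percent activation above the screen-wide mean plus 3 SD, cut at about 25% in these data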
Target sequence (P55210 whole entry D23A/D198A/D206A): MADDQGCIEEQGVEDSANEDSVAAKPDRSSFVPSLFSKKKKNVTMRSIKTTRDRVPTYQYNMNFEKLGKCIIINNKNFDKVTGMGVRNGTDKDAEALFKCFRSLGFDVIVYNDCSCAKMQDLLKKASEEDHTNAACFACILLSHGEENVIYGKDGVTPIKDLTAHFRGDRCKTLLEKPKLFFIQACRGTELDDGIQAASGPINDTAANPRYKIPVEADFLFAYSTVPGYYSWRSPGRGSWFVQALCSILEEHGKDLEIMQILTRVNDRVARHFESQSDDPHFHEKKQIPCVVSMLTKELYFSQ
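Replicates: singlicate. Assay system: Procaspase-7 triple mutant (PC-7 D3A). Signal: 405 nm absorbance of p-nitroaniline. Times: 1 h preincubation, 2 h reaction. Buffer or medium: Zinc-free HEPES pH 7.4 with 300 mM NaCl, 0.01% Triton X-100. Also added: DEVD-pNA substrate. Benchmarks: DMSO wells as 0%, DMSO with 5 µM added PC-7 as 100%.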
MsrA inh – bovine MsrA enzyme inhibitors, primary screen, biochemical, absorbance, HTS | Methionine sulfoxide reductase A (Bos taurus) | purified bovine MsrA, absorbance read-out | inhibition, % at 15.5 µM | 360,000 tested, 0.75% active | AID 651718, 2012;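 note: 0% = vehicle wells with enzyme and 100% = reference inhibitor wells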
A1 inh – caspase 3/7 activation in MEF A1-2A-BIM cells, primary screen, A1 inhibitor project, cell-based, luminescence, HTS | AID 2462, 2010 | 330,000 tested, 0.066% active | Caspase-Glo 3/7 luminescence, 3 h; percent of clofoctol response, vehicle zero | caspase activation, % (no concentration beside the values);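 active = over half of replicate activation scores above 10%, or exactly half above 10 with the replicate mean above 10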
proCasp3 act – activators of human procaspase-3 D3A mutant, primary screen, biochemical, absorbance, PC-3 D3A mutant, single concentration. 330,000 tested, 0.11% active. activation, % at 8.5 µM. AID 463141, 2010. Caspase-3 (Homo sapiens), P42574. recombinant procaspase-3 D3A, Ac-DEVD-pNA absorbance 405 nm;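 active = activation above the mean of all tested compounds plus 3 SD, cut at about 21% in these data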;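 note: 0% = DMSO alone and 100% = DMSO wells spiked with extra 5 µM PC-3 D3A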
Target sequence (P42574 whole entry D9A/D28A/D175A): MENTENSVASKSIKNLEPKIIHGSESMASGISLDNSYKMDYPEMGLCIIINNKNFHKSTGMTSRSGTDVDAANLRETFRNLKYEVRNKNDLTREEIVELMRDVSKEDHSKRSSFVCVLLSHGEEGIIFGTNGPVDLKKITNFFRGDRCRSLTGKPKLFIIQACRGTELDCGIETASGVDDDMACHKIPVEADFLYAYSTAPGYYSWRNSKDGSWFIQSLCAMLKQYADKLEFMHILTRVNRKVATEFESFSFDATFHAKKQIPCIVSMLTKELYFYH
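Assay system: Autoprocessing-dead procaspase-3 D3A mutant enzyme; also added: Ac-DEVD-pNA; doses: one concentration, 8.5 µM nominal, 0.8% DMSO; times: 1 h compound preincubation, 2 h substrate hydrolysis at 25 °C; technique: 405 nm absorbance of p-nitroaniline, reads at 0 and 120 min; measure: % activation between DMSO and enzyme-spiked controls; repeats: single replicate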
MsrA activ conf – bovine MsrA activators, retest, confirmation, biochemical, absorbance, HTS. shares compounds with MsrA act. purified bovine MsrA, absorbance read-out. AID 602270, 2012. 1,000 tested, 12% active. activation, % at 10.6 µM; in the data active = activation above about 4%;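 note: enzyme coupled to thioredoxin and thioredoxin reductase with NADPH; 0% = vehicle wells and 100% = reference activator wells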
MsrA conf – bovine MsrA inhibitors, retest, confirmation, biochemical, absorbance, HTS. shares compounds with MsrA inh. purified bovine MsrA, absorbance read-out. inhibition, % at 15.5 µM. 2,300 tested, 41% active;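 note: coupled to thioredoxin reductase with NADPH and selenocystamine and DMSO as substrate; 0% = vehicle only and 100% = full effect of reference inhibitor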
Numbers without * were called inactive; nt = no result given. The list is not random: actives were taken first. Their share in the collection is about 1.2%. Cut-off read from the data, not from the text of the source, unless noted: active = inhibition above about 4.5%; inactive = the rest.

SMILES	MsrA act	procasp7 counter	MsrA inh	A1 inh	proCasp3 act	MsrA conf	others
O=c1[nH]c(=S)n(Cc2ccc(F)cc2)c(O)c1C=NCC1CCCO1 (stereo not given)	-4	7	5.7*	0	4	3
O=C(Cc1cc(=O)oc2cc(O)ccc12)NN=Cc1ccc(N(CCCl)CCCl)cc1	-9	nt	7.3*	nt	nt	6.1*
COc1ccc(Cn2c(O)c(/C=N/NC(=O)c3ccccc3O)c(=O)[nH]c2=O)cc1	-4	-31	6.2*	-2	4	5.4*
CCN(CC)c1ccc(N=Cc2c(O)n(-c3ccccc3C)c(=O)[nH]c2=O)cc1	0	-25	0	0	-12	nt
CCOC(=O)CNC(=O)N1Cc2cc(Br)ccc2-n2nncc2C1	nt	nt	0	nt	nt	nt
COc1ccc(CC(=O)C2C(=O)N(C)c3ccccc32)cc1OC (stereo not given)	-10	nt	4.9*	nt	nt	2
O=C(N/N=C/c1c(O)n(CCc2ccc(F)cc2)c(=O)[nH]c1=O)c1ccccc1	4	11	0	-1	-3	nt
Cc1ccccc1-n1c(O)c(C=Nc2ccc3c(c2)OCO3)c(=O)[nH]c1=O	-4	-13	4.7*	1	-3	3
CC[n+]1c(-c2ccccc2)c2cc(N)ccc2c2ccc(N)cc21	9.2*	nt	44*	nt	nt	49*	MsrA activ conf=3
CN1OC[C@@H]2CN3C4(C[C@@H]21)c1ccccc1C3(c1ccccc1)c1ccccc14	nt	nt	2	nt	nt	nt
COc1cc2c(c(OC)c1OC)-c1ccc(C(=O)O)cc1[C@@H](NC(C)=O)CC2	19*	15	-1	0	-3	nt	MsrA activ conf=-1
N#Cc1ncc(N=Cc2ccc(N(CCCl)CCCl)cc2)s1	-8	nt	5.0*	nt	nt	6.2*
O=C(NCCN1CCC2(CC1)C(=O)NCN2c1ccccc1)c1ccccc1C(F)(F)F	nt	nt	0	nt	nt	nt
ClCCN(CCCl)c1ccc(C=NNc2ncccn2)cc1	-10	nt	6.2*	nt	nt	7.4*
COc1cc2c(c(OC)c1O)-c1ccc(OC)c(=O)cc1C(NC(=O)C(F)(F)F)CC2 (stereo not given)	-11	nt	4	nt	nt	nt
O=C(NN=Cc1ccc(N(CCCl)CCCl)cc1)C(=O)c1c[nH]c2ccccc12	-8	nt	6.0*	nt	nt	2
O=C(N/N=C/c1c(O)n(CCc2ccccc2)c(=O)[nH]c1=O)c1ccccc1O	-6	1	4.9*	-3	-4	4
COc1cc(/C=C/[N+](=O)[O-])ccc1O	-8	-18	5.5*	0	-12	4.7*
O=c1[nH]c(=S)n(Cc2ccc(F)cc2)c(O)c1C=NCc1cccnc1	-8	-6	4.8*	0	-11	4
CC(C)n1c(O)c(C=NCc2ccccc2)c(=O)[nH]c1=S	-5	1	5.2*	0	4	2
Cc1ccc(OC(=O)N(C)C[C@H]2OCc3cnnn3CCCC(=O)N([C@H](C)CO)C[C@H]2C)cc1	nt	nt	0	nt	nt	nt
CC(C)n1c(=O)c(C=Nc2ccc(F)cc2)c(O)n(Cc2ccco2)c1=O	-2	-5	5.7*	1	-9	2
Cc1ccc(C(=O)NCCN2CCC3(CC2)C(=O)NCN3c2ccccc2)cc1	nt	nt	0	nt	nt	nt
O=c1[nH]c(=S)n(C2CC2)c(O)c1C=NCC1CCCO1 (stereo not given)	-7	10	6.2*	0	7	3
O=c1[nH]c(=O)n(-c2cccc(Cl)c2)c(O)c1C=NCCCN1CCOCC1	-1	13	13*	1	-1	6.8*
SMILES	MsrA act	procasp7 counter	MsrA inh	A1 inh	proCasp3 act	MsrA conf	others
CN1CC[C@@H]2CN[C@H](c3ccccc3Br)C[C@@H]21	nt	nt	-1	nt	nt	nt
Cc1cc(N2CCNC[C@@H]2C)ccc1N1CC[C@@H](O)C1	nt	nt	-2	nt	nt	nt
COC(=O)C1C(OC(=O)c2ccccc2)CC2CCC1[N+]2(C)C (stereo not given)	nt	nt	-1	nt	nt	nt
COc1ccc(C=C2C(=O)NC(=S)NC2=O)cc1OC	-2	nt	0	nt	nt	nt
CCOC(=O)[C@]12Cc3cc(C)ccc3[C@H]1N(C(C)C)C(=O)c1ccccc12	0	nt	-1	nt	nt	nt
Cc1ccc(-n2c(O)c(C=NCCN3CCOCC3)c(=O)[nH]c2=O)cc1	-4	6	0	1	-1	nt
Cc1c(N=Cc2c(O)n(Cc3ccc(F)cc3)c(=O)[nH]c2=O)c(=O)n(-c2ccccc2)n1C	-2	10	4.9*	nt	-1	3
O=C(NN=Cc1ccc(N(CCCl)CCCl)cc1)c1cc(=O)[nH]c(=O)[nH]1	1	nt	4	nt	nt	nt
O=c1[nH]c(=S)n(Cc2ccc(F)cc2)c(O)c1/C=N/N1CCCCC1	-1	-10	2	1	-6	nt
CN1C2(C)c3ccccc3C1(c1ccccc1)c1ccccc12	nt	nt	-1	nt	nt	nt
O=C(NCCN1CCC2(CC1)C(=O)NCN2c1ccccc1)C(c1ccccc1)c1ccccc1	nt	nt	1	nt	nt	nt
ClCCN(CCCl)c1ccc(C2=NCCc3ccccc32)cc1	0	nt	0	nt	nt	nt
N#C/C(=C\c1ccc(O)cc1)C(=O)O (tested in a mixture with another compound)	-2	nt	4.7*	nt	nt	2
COc1ccc(-c2cc(=Nc3ccccc3)c3cc(C)ccc3o2)cc1	-3	-9	1	-2	6	nt
ClCCN(CCCl)c1ccc(C=Cc2ccncn2)cc1	-5	nt	1	nt	nt	nt
CCOc1cc(C=C2C(=O)NC(=S)NC2=O)ccc1O	-6	nt	4.8*	nt	nt	2
Nc1c(Br)cc2c3c(cccc13)-c1ccccc1-2	nt	nt	0	nt	nt	nt
N/C(=N\[N+](=O)[O-])N/N=C/c1ccc(O)cc1	-7	0	5.3*	-14	1	4
CCOC(=O)c1cc(C(O)(C(=O)OC)C(F)(F)F)c(/N=C/N(C)C)o1 (stereo not given)	-14	3	6.8*	1	2	3
COc1ccc(-c2cc(=NCCC(=O)O)c3cc(C)ccc3o2)cc1	-5	nt	4.8*	nt	nt	4.6*
O=C(NCCN1CCC2(CC1)C(=O)NCN2c1ccccc1)c1ccc(OC(F)(F)F)cc1	nt	nt	0	nt	nt	nt
N/C(=N\N=C\c1ccc(O)cc1O)N[N+](=O)[O-]	-6	7	4	-8	-8	nt
CC(C)(C)c1cc([N+](=O)[O-])cc(C(C)(C)C)c1O	nt	-5	22*	0	-6	18*
COc1ccc(CC(=O)N2CCN(C)CC2)cc1OC	0	3	0	1	4	nt
